pIC50: −log10 of the molar value. Active and inactive are the calls of the source. The calls are words filed in the database; no cut-off is given here.
Legend:
HT-1080 [1] = assay: Inhibition of cell migration of scratched human HT1080 cells monolayers at 100 uM after 48 hrs by phase contrast microscopy based wound-healing assay; format: functional
[2] = Inhibition of cell proliferation of human HT1080 cells after 72 hrs by WST-8 dye based cell counting assay; format: functional; settings: HT-1080, 72 h
Outline: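 HT1080 cells seeded at 1.0 × 10³/well and kept under hypoxia (1% O₂); growth read 72 h after compound addition with WST-8 reagent, absorbance at 450 nm.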

[3] = molecular target: T1, Hypoxia inducible factors; HIF-1-alpha, HIF-2-alpha (Homo sapiens, UniProt Q16665+Q99814); assay: Inhibition of HIF1-mediated carbonic anhydrase 9 gene expression in human HT1080 cells at 100 uM after 16 hrs by real time PCR method; format: cell-based; settings: HT-1080
Outline: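 HT1080 cells exposed to compounds at 100 µM for 16 h; CAIX mRNA measured by quantitative PCR normalized to 18S rRNA, expressed relative to the normoxic value.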

[4] = molecular target: T1, Hypoxia inducible factors; HIF-1-alpha, HIF-2-alpha; assay: Inhibition of HIF1 in human HT1080 cells transfected with 5xHRE/pGL3/VEGF/E1b reporter plasmid pre-incubated for 1 hr followed by incubation under hypoxia conditions for 24 hrs by HRE-driven luciferase reporter gene assay; format: cell-based; settings: for IC50: ht-1080
HT-1080 [5] = assay: Effect on HIF-1alpha gene expression in human HT1080 cells up to 100 uM after 4 hrs by real time PCR method; format: functional, cell-based
Outline: (§1)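 HT1080 cells treated 4 h with compound; mRNA of CAIX, HIF-1a and HIF-1b quantified by real-time PCR, normalized to 18S rRNA and expressed relative to DMSO-treated cells.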

[6] = molecular target: T1, Hypoxia inducible factors; HIF-1-alpha, HIF-2-alpha; assay: Inhibition of HIF1-mediated carbonic anhydrase 9 gene expression in human HT1080 cells at 1 to 100 uM after 4 hrs by real time PCR method; format: cell-based; settings: HT-1080; outline: as §1
HT-1080 [7] = assay: Effect on HIF-1beta gene expression in human HT1080 cells up to 100 uM after 4 hrs by real time PCR method; format: functional, cell-based; outline: as §1

| Structure (SMILES) | inhibition [3] | IC50 [4] [µM] | inhibition ([4]; HT-1080) | inhibition [6] | inhibition (HT-1080 [1]) | pIC50 [2] | Activity (HT-1080 [5]) | Activity (HT-1080 [7]) |
| --- | --- | --- | --- | --- | --- | --- | --- | --- |
| CCn1cc(NC(=O)c2ccc(Cn3nc(C)c(Br)c3C)o2)c(C(N)=O)n1 | Active | 8.1 | – | – | Active | 5.15 | – | – |
| CCn1cc(NC(=O)c2ccc(Cn3nc(C)c(Cl)c3C)o2)c(C(N)=O)n1 | Active | 8.7 | – | – | Active | 5.13 | – | – |
| CCn1cc(NC(=O)c2ccc(Cn3cccn3)o2)c(C(N)=O)n1 | – | 81.8 | – | – | – | 4.12 | – | – |
| CCn1cc(NC(=O)c2cccc(Cn3nc(C)cc3C)c2)c(C(N)=O)n1 | – | 72 | – | – | – | 4.30 | – | – |
| CCn1cc(NC(=O)c2ccc(Cc3c(C)noc3C)o2)c(C(N)=O)n1 | – | > 100 | – | – | – | < 4.00 | – | – |
| CCn1cc(NC(=O)c2ccc(Cn3nc(C)cc3C)s2)c(C(N)=O)n1 | – | > 100 | – | – | – | < 4.00 | – | – |

Continued, in another order:

| inhibition [3] | IC50 [4] [µM] | inhibition ([4]; HT-1080) | inhibition [6] | Structure (SMILES) | inhibition (HT-1080 [1]) | pIC50 [2] | Activity (HT-1080 [5]) | Activity (HT-1080 [7]) |
| --- | --- | --- | --- | --- | --- | --- | --- | --- |
| – | 19.4 | – | – | CCn1cc(NC(=O)c2ccc(Cn3nc(C)cc3C)o2)c(C(=O)NC)n1 | – | 4.74 | – | – |
| – | > 100 | – | – | Cc1cc(C)n(Cc2ccc(C(=O)Nc3cnn4c3C(=O)NCC4)o2)n1 | – | < 4.00 | – | – |
| – | 71.6 | – | – | Cc1cc(C)n(Cc2ccc(C(=O)Nc3c[nH]nc3C(N)=O)o2)n1 | – | 4.18 | – | – |
| – | > 100 | – | – | CCn1cc(NC(=O)c2ccc(Cn3nc(C)cc3C)o2)c(C(=O)N(C)C)n1 | – | 4.12 | – | – |
| – | 19.1 | Dose-dependent effect | Dose-dependent effect | CCn1cc(NC(=O)c2ccc(Cn3nc(C)cc3C)o2)c(C(N)=O)n1 | Active | 4.82 | inactive | inactive |
| inactive | > 100 | – | – | CCn1ncc(NC(=O)c2ccc(Cn3nc(C)cc3C)o2)c1C(N)=O | – | < 4.00 | – | – |
